Screening results deposited in PubChem BioAssay by The Scripps Research Institute Molecular Screening Center.
Sampled rows, rich in hits. Any-hit rate of the full collection: about 4.5%.
TAAR1 ag = human TAAR1 agonists, primary screen, Fluo-8 calcium fluorescence, CHO RD-HGA16 cells; Trace amine-associated receptor 1 (Homo sapiens), Q96RJ0; vehicle wells 0%, saturating PEA agonist 100%; activation, % at 3 µM; 0.99% of 360,000 active; AID 624467, 2012;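 active means activation above the mean activation of all test compounds in the run plus 3 SD, cut at about 38% in these data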
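System: CHO-derived RD-HGA16 cells with stable Gα16 and human TAAR1 / Times: 17-24 h plating, Fluo-8 75 min 37 °C, 30 min RT / Technique: calcium-sensitive Fluo-8 signal, excitation 470-495, emission 515-575 nm / Measure: % activation relative to PEA EC100 response / Benchmarks: DMSO and PEA EC100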
OX1R antag-1 = OX1R (HCRTR1) antagonists, primary screen, fluorescence, CHO/OX1R cells, Fluo-8 calcium, orexin A. inhibition, % at 5 µM. Orexin/Hypocretin receptor type 1 (Homo sapiens), O43613. Fluo-8 calcium fluorescence. 0.43% of 330,000 active;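 active means inhibition above its plate's threshold, mean inhibition of all tested compounds on the plate plus 3 SD, cut at about 37% in these data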;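 further: 0% = orexin A challenge wells and 100% = SB-334867-A antagonist wells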
Target sequence (O43613 whole entry, looked up): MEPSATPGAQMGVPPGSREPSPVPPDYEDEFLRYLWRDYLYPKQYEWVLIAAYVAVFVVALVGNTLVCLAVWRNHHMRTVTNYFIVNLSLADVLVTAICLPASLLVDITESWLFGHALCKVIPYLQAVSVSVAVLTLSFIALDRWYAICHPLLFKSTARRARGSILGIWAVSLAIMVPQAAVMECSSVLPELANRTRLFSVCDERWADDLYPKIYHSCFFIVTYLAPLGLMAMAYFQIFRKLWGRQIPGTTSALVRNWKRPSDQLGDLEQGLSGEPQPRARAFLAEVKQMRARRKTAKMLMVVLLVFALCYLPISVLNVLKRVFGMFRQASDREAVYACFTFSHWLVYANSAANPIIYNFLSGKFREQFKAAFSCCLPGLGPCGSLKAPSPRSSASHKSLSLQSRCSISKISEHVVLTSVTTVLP
OX1R antag-2 = antagonists of human orexin 1 receptor (OX1R) | Orexin/Hypocretin receptor type 1 (Homo sapiens), O43613 | OX1R-expressing cells, FRET antagonist read-out | inhibition, % at 6.6 µM | 1.8% of 330,000 active | AID 485270, 2010; in the data active means inhibition mostly above about 38%, no sharp cut-off; inactive means mostly below about 40%;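 further: 0% = agonist challenge alone and 100% = reference antagonist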
GPR7 antagonist = GPR7 receptor antagonists, primary screen, cell-based, fluorescence, single concentration. 1.1% of 290,000 active. Neuropeptides B/W receptor type 1 (Homo sapiens), P48145. AID 1861, 2009. inhibition, % at 4.4 µM. GPR7-expressing cells, fluorescence antagonist assay; in the data active means inhibition above about 16%, passing the limit was not always enough;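 further: cells stimulated with the agonist NPW; 0% = agonist with vehicle and 100% = vehicle without agonist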
Target sequence (P48145 whole entry, looked up): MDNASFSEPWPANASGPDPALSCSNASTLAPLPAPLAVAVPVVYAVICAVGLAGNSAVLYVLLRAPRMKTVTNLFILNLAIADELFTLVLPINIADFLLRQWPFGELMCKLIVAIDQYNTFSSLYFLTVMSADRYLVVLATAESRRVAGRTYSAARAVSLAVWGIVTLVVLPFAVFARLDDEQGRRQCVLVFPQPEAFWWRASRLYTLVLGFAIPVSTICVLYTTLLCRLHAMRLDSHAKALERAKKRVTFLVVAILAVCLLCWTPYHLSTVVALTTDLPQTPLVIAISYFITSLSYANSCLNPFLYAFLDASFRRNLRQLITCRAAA
TAAR1 antag = human TAAR1 antagonists, primary screen, Fluo-8 calcium fluorescence, CHO RD-HGA16 cells; Trace amine-associated receptor 1 (Homo sapiens), Q96RJ0; antagonist; inhibition, % at 3 µM; 1.5% of 360,000 active; AID 624466, 2012;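 active means inhibition above a per-plate cutoff, the mean inhibition of test compounds on that plate plus 3 SD, cut at about 49% in these data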;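 further: 0% = DMSO plus EC80 beta-PEA response and 100% = DMSO alone without agonist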
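System: RD-HGA16 CHO cells with stable hTAAR1 and Gα16 | Probe or stimulus: EC80 β-phenethylamine stimulus | Dosing: 3 µM, single point | Times: Dye loading 75 min at 37 °C, then 30 min room temperature | Measured by: Fluo-8 calcium-sensitive fluorescence | Read-out basis: % inhibition of agonist calcium response | Replicates: n of 1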
CHO parental Ca = ATP-evoked calcium signal inhibitors, parental CHO, primary screen, counter-screen for OX1R antagonist project, cell-based, fluorescence, Fluo-8 calcium dye | parental CHO-K1, ATP-induced calcium, Fluo-8 fluorescence | inhibition, % at 5.6 µM | 0.63% of 330,000 active | AID 463079, 2010;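 active means inhibition above that plate's mean sample inhibition plus 3 SD, cut at about 26% in these data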;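 further: 0% = ATP-challenged DMSO wells and 100% = DMSO wells without ATP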
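Assay system: parental CHO cells; Read-out basis: percent inhibition of ATP-evoked calcium rise, normalized to controls; Benchmarks: ATP and no-ATP DMSO wells; Compound dosing: single nominal dose of 5.6 µM per compound; Signal: Fluo-8 calcium dye fluorescence; Also added: ATP as calcium-mobilizing challenge; Repeats: singlicate.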
OX1R Fluo8 conf = OX1R (HCRTR1) antagonists, confirmation, fluorescence, CHO/OX1R cells, Fluo-8 calcium, orexin A | shares compounds with OX1R antag-1 | orexin A calcium Fluo-8 fluorescence | inhibition, % at 5 µM | 38% of 1,100 active; in the data active means inhibition above about 29%;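 further: 0% = agonist challenge alone and 100% = reference antagonist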
CHO Ca counter = ATP-evoked calcium inhibition in parental CHO, counter-screen for OX1R antagonist project, cell-based, fluorescence, CHO-K1, triplicate; shares compounds with OX1R antag-1; 9.3% of 1,100 active; ATP-induced calcium, Fluo-8 fluorescence; inhibition, % at 5.6 µM;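 active means inhibition above a per-plate limit, the mean inhibition of that plate's test compounds plus 3 SD, cut at about 25% in these data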;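 further: 0% = ATP challenge with DMSO and 100% = DMSO without ATP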
OX1R HTRF confirm = OX1R (HCRTR1) antagonists, confirmation, cell-based, HTRF; shares compounds with OX1R antag-2; OX1R-expressing cells, HTRF antagonist assay; inhibition, % at 6.6 µM; 49% of 1,800 active; in the data active means inhibition above about 55%;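 further: CHO cells expressing OX1R stimulated with orexin A at about EC80; 0% = agonist challenge alone and 100% = reference antagonist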
CHO-K1 HTRF = signal inhibition in parental CHO-K1 cells, counter-screen for OX1R antagonist project, cell-based, HTRF; shares compounds with OX1R antag-2; HTRF counterscreen; inhibition, % at 6.6 µM; 48% of 1,800 active; in the data active means inhibition above about 17%;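 further: 0% = agonist challenge with vehicle and 100% = vehicle alone without agonist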
An asterisk follows results filed as active.

Results for C=CCn1c(SCc2ccccc2C#N)nnc1-c1cc(Br)ccc1O ?
TAAR1 ag: 20; OX1R antag-1: 53*; OX1R antag-2: 53*; GPR7 antagonist: 1; TAAR1 antag: 32; CHO parental Ca: 17; OX1R Fluo8 conf: 11; CHO Ca counter: 23; OX1R HTRF confirm: 31; CHO-K1 HTRF: -2

Results for COc1ccc(/C=C/c2nc(-c3ccccc3O)n[nH]2)cc1OC ?
TAAR1 ag: 6; OX1R antag-1: 72*; OX1R antag-2: 103*; GPR7 antagonist: -2; TAAR1 antag: -6; CHO parental Ca: -21; OX1R Fluo8 conf: 67*; CHO Ca counter: 1; OX1R HTRF confirm: 92*; CHO-K1 HTRF: 14

Results for CCOC(=O)c1ccc2nc(NC(=O)c3ccco3)sc2c1 ?
TAAR1 ag: 8; OX1R antag-1: 25; OX1R antag-2: 81*; GPR7 antagonist: -7; TAAR1 antag: 8; CHO parental Ca: -5; OX1R Fluo8 conf: 35*; CHO Ca counter: -2; OX1R HTRF confirm: 86*; CHO-K1 HTRF: 18*

How did CC(C)(C)OC(=O)NCCCCCNC(=O)c1[nH]cnc1C(=O)Nc1cc(Br)ccc1F do in these assays?
TAAR1 ag: 2; TAAR1 antag: 32

What do the screens show for `CCN1C(=O)c2cccc3c(S(=O)(=O)NCCc4c[nH]c5ccccc45)ccc1c23`?
TAAR1 ag: 19; OX1R antag-1: 38; OX1R antag-2: 81*; GPR7 antagonist: -2; TAAR1 antag: 19; CHO parental Ca: -18; OX1R Fluo8 conf: 32*; CHO Ca counter: 2; OX1R HTRF confirm: 72*; CHO-K1 HTRF: 2

What do the screens show for `Cc1cc(C)nc(NC(=O)/C=C/c2ccc(Cl)cc2Cl)c1`?
TAAR1 ag: 3; OX1R antag-1: 43; OX1R antag-2: 92*; GPR7 antagonist: -7; TAAR1 antag: 37; CHO parental Ca: -22; OX1R Fluo8 conf: -5; CHO Ca counter: -5; OX1R HTRF confirm: 63*; CHO-K1 HTRF: 3

Results for CCC1CN(S(=O)(=O)c2cc(-c3cc(C)no3)ccc2OC)c2cc(C)ccc2O1 (configuration not stated) ?
TAAR1 ag: -2; OX1R antag-1: 63*; OX1R antag-2: 73*; GPR7 antagonist: 4; TAAR1 antag: -36; CHO parental Ca: -28; OX1R Fluo8 conf: 27; CHO Ca counter: -9; OX1R HTRF confirm: 86*; CHO-K1 HTRF: 2

What do the screens show for `Cc1cccc(OCCSc2nc3ccccc3n2CCC(=O)O)c1`?
TAAR1 ag: 3; OX1R antag-1: 32; OX1R antag-2: 97*; GPR7 antagonist: 0; TAAR1 antag: -2; CHO parental Ca: -3; OX1R Fluo8 conf: 35*; CHO Ca counter: 3; OX1R HTRF confirm: 83*; CHO-K1 HTRF: 5

What do the screens show for `O=C1CC2c3cc(Br)ccc3CCN2C(=O)CN1Cc1ccccc1` (configuration not stated)?
TAAR1 ag: 5; TAAR1 antag: -5

Results for O=C(O)CN1C(=O)/C(=C/c2cccc(Cl)c2)Oc2ccccc21 ?
TAAR1 ag: 2; OX1R antag-1: 32; OX1R antag-2: 77*; GPR7 antagonist: -9; TAAR1 antag: -21; CHO parental Ca: -8; OX1R Fluo8 conf: 13; CHO Ca counter: -3; OX1R HTRF confirm: 66*; CHO-K1 HTRF: 11

What do the screens show for `CC(=O)c1c(O)cc(O)cc1CC(=O)O`?
TAAR1 ag: 2; OX1R antag-1: -7; OX1R antag-2: 1; GPR7 antagonist: -12; TAAR1 antag: -8; CHO parental Ca: -11

Results for Cc1cnc2c(N)cc(C)c(C)c2c1 ?
TAAR1 ag: -2; TAAR1 antag: -12

What do the screens show for `CCc1sc(C(=O)Nc2nc(-c3ccccn3)cs2)cc1C`?
OX1R antag-1: 38; OX1R antag-2: 52*; CHO parental Ca: -11; OX1R Fluo8 conf: 19; CHO Ca counter: -7; OX1R HTRF confirm: 32; CHO-K1 HTRF: 10

Results for C[C@H](O)[C@@H]1C(=O)N2CCc3c([nH]c4ccccc34)[C@@H]2C[C@@H]1N(C)C(=O)OCc1ccccc1 ?
TAAR1 ag: 8; TAAR1 antag: 8

What do the screens show for `O=C(CSc1ccc(S(=O)(=O)N2CCOCC2)cn1)Nc1ccc(F)c(F)c1`?
TAAR1 ag: 15; OX1R antag-1: 35; OX1R antag-2: 21; TAAR1 antag: 14; CHO parental Ca: -4; OX1R Fluo8 conf: 22; CHO Ca counter: 18

How did CCCN1CNC(=S)N(c2ccc(C(=O)OCC)cc2)C1 do in these assays?
TAAR1 ag: 2; OX1R antag-1: -6; OX1R antag-2: 17; GPR7 antagonist: -6; TAAR1 antag: 8; CHO parental Ca: -14

Results for COc1cccc(-c2cnc3c(NC(C)=O)cc(-c4ccc(OC)c(OC)c4)cn23)c1 ?
TAAR1 ag: 3; TAAR1 antag: -20

How did Cc1cc(CNC(=O)COc2cc(F)ccc2[N+](=O)[O-])c2ccccc2n1 do in these assays?
TAAR1 ag: 6; OX1R antag-1: 35; OX1R antag-2: 105*; GPR7 antagonist: -13; TAAR1 antag: -6; CHO parental Ca: -1; OX1R Fluo8 conf: 11; CHO Ca counter: 4; OX1R HTRF confirm: 34; CHO-K1 HTRF: 9
